Nine molecules from ChEMBL document CHEMBL4177578, “Synthesis, pharmacological activities and molecular docking studies of pyrazolyltriazoles as anti-bacterial and anti-inflammatory agents” (Bioorg Med Chem, 2017) can be followed below.

In brackets after ≈: the same amount, converted by molar mass. Activity calls are given as the source filed them. No cut-off for these calls is given here.

Experiment [1] relates to U-937. The experiment can be described thus: Anti-inflammatory activity in human U937 cells assessed as inhibition of LPS-induced IL6 production at 10 uM pre-incubated for 1 hr before LPS stimulation for 24 hrs by ELISA method. Format: functional. Put shortly: (§1)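 Human U937 cells grown in RPMI1640 with 10% FBS at 37 °C, 5% CO2. Differentiated with PMA 30 ng/ml for 24 h. Test compounds added for 1 h, then LPS 1 µg/ml for 24 h. TNF-α and IL-6 in supernatant measured by ELISA. Three independent experiments.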

Experiment [2] has as its system Mus musculus. The experiment can be described thus: Anti-inflammatory activity in Balb/c mouse assessed as reduction in LPS-induced serum TNFalpha production at 100 mg/kg, ig dosed for 3 consecutive days before LPS challenge and measured 6 hrs post LPS injection by ELISA method. Format: functional, organism-based. Put shortly:
(§2)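 Male Balb/c mice (20–25 g), 8 per group. Test compound at 100 mg/kg suspended in 2% gum acacia (10 ml/kg), given orally (intragastric) for 3 consecutive days. On day 3, LPS (10 mg/kg) given ip 1 h after the oral dose. Serum taken from retro-orbital blood 6 h after LPS; TNF-α and IL-6 measured by ELISA. Mean ± S.E.M.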

The subject of experiment [3] is U-937. The experiment can be described thus: Anti-inflammatory activity in human U937 cells assessed as inhibition of LPS-induced TNFalpha production pre-incubated for 1 hr before LPS stimulation for 24 hrs by ELISA method. Format: functional, cell-based. Put shortly: as §1
Experiment [4] is described as follows: Anti-inflammatory activity at 100 ug/ml using bovine serum albumin and egg albumin proteins incubated at 37 degC for 20 mins and then heated to 95 degC for 20 mins by UV-visible Spectrophotometry based protein denaturation method. Format: functional. The essentials: (§3)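 Albumin (bovine serum or egg) at 1% in 50 mM sodium phosphate buffer pH 6.4. Mixture is 0.1 ml test sample (1 mg/ml) plus 0.2 ml albumin, made to 5 ml with buffer. Held 37 °C for 20 min, then 95 °C for 20 min. Cooled to room temperature, turbidity read at 660 nm. % inhibition = (Abs control − Abs sample)/Abs control × 100. Triplicate, averaged.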

Experiment [5] can be described thus: Anti-inflammatory activity using bovine serum albumin and egg albumin proteins incubated at 37 degC for 20 mins and then heated to 95 degC for 20 mins by UV-visible Spectrophotometry based protein denaturation method. The experiment is classed as functional. Put shortly:
as §3

Experiment [6] relates to U-937. The experiment can be described thus: Anti-inflammatory activity in human U937 cells assessed as inhibition of LPS-induced IL6 production pre-incubated for 1 hr before LPS stimulation for 24 hrs by ELISA method. Format: functional, cell-based. The essentials: as §1
Experiment [7] can be described thus: Anti-inflammatory activity at 50 ug/ml using bovine serum albumin and egg albumin proteins incubated at 37 degC for 20 mins and then heated to 95 degC for 20 mins by UV-visible Spectrophotometry based protein denaturation method. Format: functional. The essentials:
as §3

Experiment [8] concerns Mus musculus. The experiment can be described thus: Anti-inflammatory activity in Balb/c mouse assessed as reduction in LPS-induced serum IL6 production at 100 mg/kg, ig dosed for 3 consecutive days before LPS challenge and measured 6 hrs post LPS injection by ELISA method. Format: functional, organism-based. The essentials:
as §2

Experiment [9] concerns U-937. The experiment can be described thus: Anti-inflammatory activity in human U937 cells assessed as inhibition of LPS-induced TNFalpha production at 10 uM pre-incubated for 1 hr before LPS stimulation for 24 hrs by ELISA method. The experiment is classed as functional. The essentials:
as §1

The subject of experiment [10] is Salmonella typhi. The experiment can be described thus: Antimicrobial activity against Salmonella typhi at 1 mg/ml incubated for 20 to 30 mins followed by incubation for 24 hrs at 37 degC by agar plate method. Format: functional, Salmonella enterica subsp. enterica serovar Typhi. The conditions noted are these: Salmonella enterica; read-out: DIZ. Put shortly: (§4)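 Agar well diffusion on nutrient agar. Plates swabbed with 60 µL inoculum, 8 mm wells loaded with 100 µL sample at 1.0 mg/mL, streptomycin standard and control in separate wells. Plates held 20–30 min at 4 °C for diffusion, then 24 h at 37 °C. Zone diameter read in mm; triplicate.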

Experiment [11] relates to Salmonella typhi. The experiment can be described thus: Antimicrobial activity against Salmonella typhi incubated for 12 to 16 hrs by tube dilution method. Format: functional, Salmonella enterica subsp. enterica serovar Typhi. The conditions noted are these: Salmonella enterica. Put shortly:
(§5)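 Broth tube dilution, two-fold serial dilutions from 500 to 1.9 µg/mL plus a drug-free control tube. Each tube inoculated with 1 mL culture at OD 0.2 (~McFarland standard), 37 °C for 12-16 h. Turbidity compared with the control tube. MIC is the lowest concentration giving complete growth inhibition.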

Experiment [12] has as its system Salmonella paratyphi. The experiment can be described thus: Antimicrobial activity against Salmonella paratyphi at 1 mg/ml incubated for 20 to 30 mins followed by incubation for 24 hrs at 37 degC by agar plate method. The experiment is classed as functional, Salmonella enterica subsp. enterica serovar Paratyphi A. Particulars: Salmonella enterica; read-out: DIZ. The essentials:
as §4

The test system of experiment [13] is Micrococcus luteus. The experiment can be described thus: Antimicrobial activity against Micrococcus luteus incubated for 12 to 16 hrs by tube dilution method. Format: functional. The essentials: (§6)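 Tube dilution, serial from 500 to 1.9 µg/mL, plus drug-free control tube. Each tube inoculated with 1 mL culture at OD 0.2, incubated 37 °C for 12–16 h. MIC is the lowest concentration with no growth by turbidity. MBC is found by plating each tube on nutrient agar: the lowest concentration at which all cells are killed.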

The test system of experiment [14] is Salmonella typhi. The experiment can be described thus: Antimicrobial activity against Salmonella typhi incubated for 12 to 16 hrs followed by plating in nutrient agar by tube dilution method. Format: functional, Salmonella enterica subsp. enterica serovar Typhi. Particulars: Salmonella enterica. Put shortly: (§7)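 After 12-16 h at 37 °C in tube dilution (500 to 1.9 µg/mL; 1 mL inoculum at OD 0.2), the culture from each tube was plated on nutrient agar. MBC is the concentration at which cells are completely killed.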

The subject of experiment [15] is Salmonella paratyphi. The experiment can be described thus: Antimicrobial activity against Salmonella paratyphi incubated for 12 to 16 hrs by tube dilution method. The conditions noted are these: Salmonella enterica. The experiment is classed as functional, Salmonella enterica subsp. enterica serovar Paratyphi A. Put shortly:
as §5

The subject of experiment [16] is Micrococcus luteus. The experiment can be described thus: Antimicrobial activity against Micrococcus luteus incubated for 12 to 16 hrs followed by plating in nutrient agar by tube dilution method. Format: functional. The essentials:
as §6

Experiment [17] has as its system Micrococcus luteus. The experiment can be described thus: Antimicrobial activity against Micrococcus luteus at 1 mg/ml incubated for 20 to 30 mins followed by incubation for 24 hrs at 37 degC by agar plate method. The experiment is classed as functional. The conditions noted are these: read-out: DIZ. Put shortly:
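Agar well diffusion on nutrient agar. Plates swabbed with 60 µL inoculum; 8 mm wells loaded with 100 µL of compound at 1.0 mg/mL. Held 20–30 min at 4 °C for diffusion, then 24 h at 37 °C. Inhibition zone diameter read in mm. Triplicate.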

Experiment [18] relates to Salmonella paratyphi. The experiment can be described thus: Antimicrobial activity against Salmonella paratyphi incubated for 12 to 16 hrs followed by plating in nutrient agar by tube dilution method. Format: functional, Salmonella enterica subsp. enterica serovar Paratyphi A. The conditions noted are these: Salmonella enterica. Put shortly: as §7

Consider `Cc1ccc(-n2cc(Cn3cc(CO)nn3)c(-c3ccccc3)n2)cc1C`, for which the figures for the inhibition at 10 µM in the experiment on U-937 [1] and with U-937 [9] were 87% and 41.7%, respectively. In addition, in the experiment on Mus musculus [2], the inhibition entry is “Active”. Also, the IC50 with U-937 [3] is 17.4 µM; in experiment [5] it was 64.44 µg/mL (≈ 179 µM); with U-937 [6], 7.72 µM. Moreover, the inhibition in experiment [4] is 77.6%; in experiment [7], 46.5%. Also, in the experiment with Mus musculus [8], the inhibition entry was “inactive”. In the experiment with Salmonella typhi [10], the zone of inhibition at 1000 µg/mL was 15.5 mm.
With `OCc1cn(-c2ccc(Cl)cc2)nc1-c1ccccc1`, the figures for the minimum inhibitory concentration (MIC) with Salmonella typhi [11], in the experiment with Micrococcus luteus [13] and against Salmonella paratyphi [15] were 62.5 µg/mL (≈ 219 µM), 3.9 µg/mL (≈ 13.7 µM) and 31.2 µg/mL (≈ 110 µM), respectively. The zone of inhibition at 1000 µg/mL with Salmonella paratyphi [12] was 18 mm; in the experiment on Micrococcus luteus [17], 26.5 mm; with Salmonella typhi [10] it was 21.5 mm. For the same molecule, the figures for the inhibition at 10 µM in the experiment with U-937 [1] and in the experiment with U-937 [9] were 21.6% and 2.61%, respectively. Besides, the MBC in the experiment on Salmonella typhi [14] amounted to 125 µg/mL (≈ 439 µM); against Micrococcus luteus [16], 7.81 µg/mL (≈ 27.4 µM); against Salmonella paratyphi [18], 62.5 µg/mL (≈ 219 µM). The inhibition in experiment [4] is 92.2%; in experiment [7], 76.7%. In addition, in experiment [5], the half-inhibitory concentration (IC50) came to 54.21 µg/mL (≈ 190 µM).
As for `COc1ccc(-c2nn(-c3ccccc3)cc2Cn2cc(CO)nn2)cc1`, the figures for the MIC against Salmonella typhi [11], with Micrococcus luteus [13] and in the experiment on Salmonella paratyphi [15] were 62.5 µg/mL (≈ 173 µM), 125 µg/mL (≈ 346 µM) and 62.5 µg/mL (≈ 173 µM), respectively. Further, the zone of inhibition at 1000 µg/mL with Salmonella paratyphi [12] is 19 mm; with Micrococcus luteus [17], 26 mm; in the experiment on Salmonella typhi [10] it was 16 mm. Also, the inhibition at 10 µM was determined as 46.7% in the experiment with U-937 [1] and 40.9% in the experiment with U-937 [9]. Further, the IC50 in the experiment on U-937 [3] came to 17.2 µM; in [5], 58 µg/mL (≈ 160 µM); in the experiment on U-937 [6], 9.5 µM. For the same molecule, the MBC is 125 µg/mL (≈ 346 µM) in the experiment on Salmonella typhi [14], 125 µg/mL (≈ 346 µM) against Micrococcus luteus [16] and 62.5 µg/mL (≈ 173 µM) in the experiment on Salmonella paratyphi [18]. In addition, the inhibition in experiment [4] was found to be 86.2%; in experiment [7], 69%.
For `COc1ccc(-c2nn(-c3ccccc3)cc2CO)cc1`, in the experiment on Salmonella paratyphi [12], the zone of inhibition at 1000 µg/mL is 11.5 mm. The results for the inhibition at 10 µM in the experiment on U-937 [1] and in the experiment on U-937 [9] were 68.5% and 22.9%, respectively. Besides, the IC50 with U-937 [3] came to 35.5 µM; in experiment [5], 105.45 µg/mL (≈ 376 µM); with U-937 [6], 8.24 µM. Besides, the inhibition was determined as 47.4% in [4] and 15.5% in [7].
For the molecule `OCc1cn(Cc2cn(-c3ccccc3)nc2-c2ccc(Cl)cc2)nn1`, in the experiment with Salmonella paratyphi [12], the zone of inhibition at 1000 µg/mL was found to be 15 mm. Besides, the inhibition at 10 µM with U-937 [1] was determined as 76.9%; in the experiment with U-937 [9], 19.2%. Besides, the IC50 amounted to 30.9 µM in the experiment on U-937 [3], 68.24 µg/mL (≈ 187 µM) in experiment [5] and 6.23 µM in the experiment on U-937 [6]. Moreover, the inhibition in experiment [4] turned out to be 73.3%; in experiment [7], 49.1%.
Take `OCc1cn(Cc2cn(-c3ccccc3)nc2-c2ccccc2)nn1`: in the experiment on Salmonella paratyphi [12], the zone of inhibition at 1000 µg/mL worked out at 12.5 mm. Besides, the inhibition at 10 µM was determined as 53% with U-937 [1] and 15.7% in the experiment on U-937 [9]. In addition, the figures for the IC50 (in the experiment with U-937 [3]; in experiment [5]; in the experiment with U-937 [6]) were 35.7 µM, 128.89 µg/mL (≈ 389 µM) and 8.12 µM, respectively. Also, the inhibition in experiment [4] amounted to 38.8%; in [7] it was 10.3%.
As to `Cc1ccc(-c2nn(-c3ccccc3)cc2CO)cc1`, the values for the zone of inhibition at 1000 µg/mL in the experiment on Salmonella paratyphi [12], in the experiment on Micrococcus luteus [17] and in the experiment with Salmonella typhi [10] were 14 mm, 16.5 mm and 19 mm, respectively. In addition, the inhibition at 10 µM in the experiment on U-937 [1] is 20.9%; in the experiment on U-937 [9], 0.74%. Moreover, the inhibition in [4] worked out at 81.9%; in experiment [7], 60.3%. This molecule also registered an IC50 in experiment [5] of 61.05 µg/mL (≈ 231 µM).
`Cc1ccc(-n2cc(Cn3cc(CO)nn3)c(-c3ccccc3)n2)cc1`: the zone of inhibition at 1000 µg/mL in the experiment with Salmonella paratyphi [12] was determined as 11.5 mm; in the experiment on Salmonella typhi [10] it was 19 mm. Also, the inhibition at 10 µM in the experiment with U-937 [1] was 50.4%; with U-937 [9], 31.2%. In addition, the IC50 with U-937 [3] turned out to be 21.4 µM; in experiment [5], 59.79 µg/mL (≈ 173 µM); in the experiment on U-937 [6], 8.7 µM. Moreover, the results for the inhibition in experiment [4] and in experiment [7] were 83.6% and 66.4%, respectively.
In the case of `COc1ccc(C2CNC(=O)C2)cc1OC1CCCC1` (stereo not given) [ROLIPRAM], the values for the inhibition at 10 µM in the experiment with U-937 [1] and with U-937 [9] were 53.5% and 59.1%, respectively. In addition, the IC50 with U-937 [3] is 1.12 µM; in the experiment with U-937 [6], 1.17 µM.
